These results are taken from ChEMBL document CHEMBL2375217, “Structure activity relationship of phenolic diterpenes from Salvia officinalis as activators of the nuclear factor E2-related factor 2 pathway” (Bioorg Med Chem, 2013).

The target in data set [1] is T1, Nuclear factor erythroid 2-related factor 2 (Mus musculus) (UniProt Q60795).
T1 sequence (whole entry): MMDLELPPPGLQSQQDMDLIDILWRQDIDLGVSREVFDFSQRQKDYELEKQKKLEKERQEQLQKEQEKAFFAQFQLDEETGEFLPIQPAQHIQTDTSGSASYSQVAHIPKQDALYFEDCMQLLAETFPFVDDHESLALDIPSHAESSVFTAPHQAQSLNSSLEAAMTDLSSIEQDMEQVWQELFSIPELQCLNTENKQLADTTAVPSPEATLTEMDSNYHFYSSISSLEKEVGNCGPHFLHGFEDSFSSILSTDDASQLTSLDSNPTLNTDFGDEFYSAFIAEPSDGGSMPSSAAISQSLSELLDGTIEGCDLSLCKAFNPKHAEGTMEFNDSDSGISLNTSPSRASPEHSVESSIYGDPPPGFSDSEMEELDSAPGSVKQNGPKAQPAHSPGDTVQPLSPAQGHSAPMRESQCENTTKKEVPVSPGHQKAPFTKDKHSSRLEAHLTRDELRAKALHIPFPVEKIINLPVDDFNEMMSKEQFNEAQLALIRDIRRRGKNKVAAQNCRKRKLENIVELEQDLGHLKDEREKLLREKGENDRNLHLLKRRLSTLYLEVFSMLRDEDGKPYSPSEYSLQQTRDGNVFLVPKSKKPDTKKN
Nature of the data set: Activation of Nrf2/ARE in E15 stage mouse primary cortical neurons at 6.25 to 50 uM after 48 hrs by human placental alkaline phosphatase reporter gene assay. In kind it is cell-based. The note with it: Cerebral cortex neuron. In short, it runs like this: (§1)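 Mixed cortical cultures (~40% astrocytes/60% neurons) from E15 ARE-hPAP reporter mice, hPAP driven by 51 bp rat NQO1 ARE promoter segment; 6 days in vitro, then compound in DMSO (0.1% final) for 48 h. Lysis in TMNC, endogenous phosphatase heat-inactivated in 200 mM DEA at 65 °C; CSPD chemiluminescence, hPAP-negative baseline subtracted; fold over vehicle, n = 5.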

Data set [2] addresses T1, Nuclear factor erythroid 2-related factor 2 (Mus musculus). Briefly: Activation of Nrf2/ARE in E15 stage mouse primary cortical neurons after 48 hrs by human placental alkaline phosphatase reporter gene assay. The format is cell-based. The note with it: Cerebral cortex neuron. An outline of the steps: as §1
(In general: A reporter such as luciferase makes a cellular process visible.)

For data set [3] the target is unchanged. Nature of the data set: Activation of Nrf2/ARE in E15 stage mouse primary cortical neurons at 50 uM after 48 hrs by human placental alkaline phosphatase reporter gene. In kind it is cell-based. The settings on record: Cerebral cortex neuron. An outline of the steps: as §1
Data set [4] is described as follows: Cytotoxicity against E15 stage mouse primary cortical neurons at 25 uM by MTS assay. The format is cell-based. The note with it: cerebral cortex neuron. An outline of the steps:
(§2)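 Mixed cortical cultures from E15 ARE-hPAP mice, 6 days in vitro (5% O2), exposed 48 h to compound in DMSO (0.1% final). Viability read by soluble MTS assay, normalised to vehicle as percent; mean ± SEM, n = 5, one-way ANOVA with Newman-Keuls.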
For orientation: Tetrazolium assays rely on reduction of a dye to a coloured formazan, in cell work by metabolically active cells.

Data set [5] addresses T1, Nuclear factor erythroid 2-related factor 2 (Mus musculus). Briefly: Activation of Nrf2/ARE in E15 stage mouse primary cortical neurons at 25 uM after 48 hrs by human placental alkaline phosphatase reporter gene assay relative to control. The note with it: Cerebral cortex neuron. The format is cell-based. An outline of the steps:
as §1

A short description of data set [6]: Cytotoxicity against E15 stage mouse primary cortical neurons at 50 uM by MTS assay. In kind it is cell-based. The settings on record: cerebral cortex neuron. An outline of the steps:
as §2

Data set [7] has as its system Cerebral cortex neuron. Briefly: Neuroprotective activity against H2O2-induced oxidative stress in E15 stage mouse primary cortical neurons at 10 uM incubated for 48 hrs prior to H2O2-treatment measured after 24 hrs by TUNEL/DAPI staining-based microscopic analysis. The format is functional, cell-based. In short, it runs like this: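 Cortical cultures pretreated 48 h with compound or vehicle, then 35 μM H2O2 for 24 h; fragmented DNA detected by TUNEL staining, nuclei counterstained with DAPI, imaged by photomicroscopy.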

Data set [8] deals with T1, Nuclear factor erythroid 2-related factor 2 (Mus musculus). Briefly: Induction of Nrf2/ARE-mediated GCLC gene expression in E15 stage mouse primary cortical neurons at 10 uM after 24 hrs by qPCR analysis. In kind it is cell-based. The settings on record: Cerebral cortex neuron. In short, it runs like this: (§3)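 E15 ARE-hPAP mouse mixed cortical cultures treated 24 h with compound or vehicle; total RNA harvested for quantitative PCR, normalised to GAPDH, fold change vs vehicle; n = 8 treated, n = 4 vehicle.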
For orientation: Quantitative PCR measures a nucleic acid by following its amplification.

Data set [9] relates to Cerebral cortex neuron. Nature of the data set: Neuroprotective activity against H2O2-induced toxicity in E15 stage mouse primary cortical neurons at 10 uM incubated for 48 hrs prior to H2O2-treatment measured after 24 hrs by MTS assay. In kind it is functional, cell-based. In short, it runs like this: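 Cortical cultures pretreated 48 h with compound or vehicle, then exposed to increasing H2O2 concentrations for 24 h; viability by soluble MTS assay. n = 4 compound, n = 8 vehicle; one-way ANOVA with Newman-Keuls.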

For data set [10], the target named is T1, Nuclear factor erythroid 2-related factor 2 (Mus musculus). Nature of the data set: Induction of Nrf2/ARE-mediated NQO1 gene expression in E15 stage mouse primary cortical neurons at 10 uM after 24 hrs by qPCR analysis. In kind it is cell-based. The settings on record: Cerebral cortex neuron. In short, it runs like this:
as §3

Data set [11] has as its system Cerebral cortex neuron. Nature of the data set: Neuroprotective activity against H2O2-induced toxicity in E15 stage mouse primary cortical neurons at 20 uM incubated for 48 hrs prior to H2O2-treatment measured after 24 hrs by MTS assay. In kind it is functional, cell-based. An outline of the steps:
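Mixed cortical cultures (~40% astrocytes, 60% neurons) from E15 ARE-hPAP reporter mouse pups were pretreated with compound or vehicle for 48 h. They were then challenged with increasing H2O2 concentrations for 24 h. Viability was read by soluble MTS assay. Mean ± SEM, n = 4 compound, n = 8 vehicle. One-way ANOVA with Newman-Keuls.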

The target in data set [12] is T1, Nuclear factor erythroid 2-related factor 2 (Mus musculus). Nature of the data set: Induction of Nrf2/ARE-mediated GCLC gene expression in E15 stage mouse primary cortical neurons at 20 uM after 24 hrs by qPCR analysis. The note with it: Cerebral cortex neuron. The format is cell-based. An outline of the steps:
(§4)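 Mixed cortical cultures (~40% astrocytes, 60% neurons) from E15 ARE-hPAP reporter mouse pups, grown in Neurobasal/B27 medium at 37 °C under 5% O2, 5% CO2. Treated with compound or vehicle for 24 h. Total RNA used for quantitative PCR, normalised to GAPDH and expressed as fold change relative to vehicle. Mean ± SEM, n = 8 treated, n = 4 vehicle. One-way ANOVA with Newman-Keuls.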

Data set [13] shares this target. Briefly: Induction of Nrf2/ARE-mediated GCLM gene expression in E15 stage mouse primary cortical neurons at 20 uM after 24 hrs by qPCR analysis. The format is cell-based. The settings on record: Cerebral cortex neuron. An outline of the steps: as §4
For data set [14], the system named is Cerebral cortex neuron. Briefly: Neuroprotective activity against H2O2-induced oxidative stress in E15 stage mouse primary cortical neurons at 20 uM incubated for 48 hrs prior to H2O2-treatment measured after 24 hrs by TUNEL/DAPI staining-based microscopic analysis. The format is functional, cell-based. An outline of the steps:
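Mixed cortical cultures (~40% astrocytes, 60% neurons) from E15 ARE-hPAP reporter mouse pups were pretreated with compound or vehicle for 48 h. They were then exposed to 35 μM H2O2 for a further 24 h. Fragmented DNA was stained by TUNEL and nuclei by DAPI, and both were imaged by photomicroscopy.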

Data set [15] concerns the target T1, Nuclear factor erythroid 2-related factor 2 (Mus musculus). Briefly: Induction of Nrf2/ARE-mediated NQO1 gene expression in E15 stage mouse primary cortical neurons at 20 uM after 24 hrs by qPCR analysis. The format is cell-based. The note with it: Cerebral cortex neuron. In short, it runs like this: as §4

Activity calls are given as the source filed them. No cut-off for these calls is given here.

Take `CC(C)(C)c1cc(O)ccc1O`: the outcome in data set [1] was Active.

`CC(C)c1cc2c(c(O)c1O)C1=C(CC2)C(C)(C)CCC1=O`: the outcome in data set [1] was Active. Also, the Activity entry in data set [2] is “Dose-dependent effect”.

Take `CC(C)c1cc2c(c(O)c1O)[C@@]13CCCC(C)(C)[C@@H]1[C@H](OC3=O)[C@@H]2O`: the outcome in data set [1] was Active. Moreover, in data set [2], the Activity entry was “Dose-dependent effect”.

As for `CC(C)c1cc2c(c(O)c1O)[C@@]13CCCC(C)(C)[C@@H]1[C@H](OC3=O)[C@H]2O`, in [1], the result was Active. Besides, in data set [2], the Activity result was “Dose-dependent effect”.

Turning to `COc1c(C(C)C)cc2c(c1O)[C@@]1(C(=O)O)CCCC(C)(C)[C@@H]1CC2`, in [1], the result was inactive.

`CC(C)c1cc2c(c(O)c1O)[C@@]1(C=O)CCCC(C)(C)[C@@H]1CC2` [CARNOSALDEHYDE]: in [3], the outcome was inactive. Besides, the Activity entry in data set [4] is “Toxic”; in [6], “Toxic”; in [2], “Dose-dependent effect”. Besides, the fold change (FC) in data set [5] is 50. For the same molecule, the result (in the data set on Cerebral cortex neuron [7]; in data set [8]; in the data set on Cerebral cortex neuron [9]; in [10]) was Active.

With `CC(C)c1cc2c(c(O)c1O)[C@@]1(C(=O)O)CCCC(C)(C)[C@@H]1CC2` [CARNOSIC ACID], the outcome in data set [1] was Active. The figures for the Activity entry in [6] and in data set [2] were “Toxic” and “Dose-dependent effect”, respectively.

Regarding `CC(C)c1cc2c(c(O)c1O)[C@@]13CCCC(C)(C)[C@@H]1C[C@@H]2OC3=O` [CARNOSOL], the result in [3] was inactive. This molecule also yielded a fold change (FC) in [5] of 50. In addition, the outcome (in the data set on Cerebral cortex neuron [11]; in data set [12]; in data set [13]; with Cerebral cortex neuron [14]; in data set [15]) was Active. The Activity result in [6] is “Toxic”; in [2], “Dose-dependent effect”.
